Format in all cases: cell-based
Test [1] deals with Transient receptor potential cation channel subfamily V member 1 (Rattus norvegicus) (UniProt O35433). The experiment in a line: Agonist activity at rat TRPV1 channel expressed in HEK293 cells assessed as induction of inward current at 10 uM and -60 mV holding potential by whole-cell patch-clamp method. The method in brief:
(§1)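 Rat TRPV1 cDNA and an EGFP reporter were cotransfected into HEK293 cells, with recording 1 day later. Whole-cell voltage clamp was run at room temperature (~25 °C) in standard bath (2 mM CaCl2, pH 7.4) with a KCl/MgATP/EGTA pipette solution. Steps from −100 to +100 mV (100 ms) gave I–V curves. Agonist was applied until desensitization, and peak current was scored. EC50 came from a sigmoidal fit.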

Test [2] has the same target. The experiment in a line: Agonist activity at rat TRPV1 channel expressed in HEK293 cells assessed as outward rectifying current at 10 uM and -60 mV holding potential by whole-cell patch-clamp method. The procedure, abridged:
as §1

Test [3] has the same target. Briefly: Agonist activity at rat TRPV1 channel expressed in HEK293 cells assessed as reversal potential at 10 uM and -60 mV holding potential by whole-cell patch-clamp method. The procedure, abridged: as §1
A general note: The patch-clamp technique gives a direct electrical read-out from membranes.

Test [4] shares this target. Briefly: Agonist activity at rat TRPV1 channel expressed in HEK293 cells assessed as induction of maximum channel current at 10 uM at -60 mV holding potential by whole-cell patch-clamp method. The procedure, abridged: as §1
The target is the same in test [5]. Briefly: Desensitization of rat TRPV1 expressed in HEK293 cells at 10 uM for 30 sec at -60 mV holding potential in presence of extracellular calcium by whole-cell patch clamp method. The method in brief:
as §1

Test [6] shares this target. The experiment in a line: Partial antagonist activity at rat TRPV1 expressed in HEK293 cells assessed as effect on capsaicin-induced inward current at 0.1 uM by whole-cell patch clamp method (reference value: -[…] +/- […] pA/pF).
Test [7] has the same target. Briefly: Partial antagonist activity at rat TRPV1 expressed in HEK293 cells assessed as effect on capsaicin-induced inward current at 0.1 uM by whole-cell patch clamp method (reference value: -480.7 +/- 96.9 pA/pF). The procedure, abridged:
(§2)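 HEK293 cells transiently expressing rat TRPV1 (EGFP cotransfected) were patched in whole-cell mode 1 day post-transfection. Cells were held at −60 mV in Ca2+-containing standard bath (pH 7.4) at ~25 °C. Capsaicin-evoked peak current amplitude was quantified. Sigmoidal curve fitting gave EC50 or IC50 values.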

The target is the same in test [8]. The experiment in a line: Partial antagonist activity at rat TRPV1 expressed in HEK293 cells assessed as effect on capsaicin-induced inward current at 0.1 uM by whole-cell patch clamp method (reference value: -431 +/- 43.1 pA/pF). The method in brief:
as §2

For test [9] the target is unchanged. Briefly: Partial antagonist activity at rat TRPV1 expressed in HEK293 cells assessed as effect on capsaicin-induced inward current at 0.1 uM by whole-cell patch clamp method (reference value: -327.4 +/- 52.3 pA/pF). The procedure, abridged:
as §2

The target is the same in test [10]. The experiment in a line: Partial antagonist activity at rat TRPV1 expressed in HEK293 cells assessed as effect on capsaicin-induced inward current at 0.1 uM by whole-cell patch clamp method (reference value: -151.2 +/- 33 pA/pF). The method in brief:
as §2

The target is the same in test [11]. Briefly: Partial antagonist activity at rat TRPV1 expressed in HEK293 cells assessed as effect on capsaicin-induced inward current at 0.1 uM by whole-cell patch clamp method (reference value: -7 +/- 2.6 pA/pF). The procedure, abridged: as §2
Test [12] has the same target. Briefly: Partial antagonist activity at rat TRPV1 expressed in HEK293 cells assessed as effect on capsaicin-induced inward current at 0.6 uM by whole-cell patch clamp method (reference value: -[…] +/- […] pA/pF).
For test [13] the target is unchanged. Briefly: Partial antagonist activity at rat TRPV1 expressed in HEK293 cells assessed as effect on capsaicin-induced inward current at 0.6 uM by whole-cell patch clamp method (reference value: -480.7 +/- 96.9 pA/pF). The procedure, abridged: as §2
Test [14] has the same target. Briefly: Partial antagonist activity at rat TRPV1 expressed in HEK293 cells assessed as effect on capsaicin-induced inward current at 0.6 uM by whole-cell patch clamp method (reference value: -431 +/- 43.1 pA/pF). The method in brief:
as §2

For test [15] the target is unchanged. The experiment in a line: Partial antagonist activity at rat TRPV1 expressed in HEK293 cells assessed as effect on capsaicin-induced inward current at 0.6 uM by whole-cell patch clamp method (reference value: -327.4 +/- 52.3 pA/pF). The procedure, abridged:
as §2

Test [16] shares this target. Briefly: Partial antagonist activity at rat TRPV1 expressed in HEK293 cells assessed as effect on capsaicin-induced inward current at 0.6 uM by whole-cell patch clamp method (reference value: -151.2 +/- 33 pA/pF). The procedure, abridged:
as §2

Test [17] shares this target. Briefly: Partial antagonist activity at rat TRPV1 expressed in HEK293 cells assessed as effect on capsaicin-induced inward current at 0.6 uM by whole-cell patch clamp method (reference value: -7 +/- 2.6 pA/pF). The procedure, abridged: as §2
The target is the same in test [18]. The experiment in a line: Partial antagonist activity at rat TRPV1 expressed in HEK293 cells assessed as effect on capsaicin-induced inward current at 1 uM by whole-cell patch clamp method. The method in brief:
as §2

For test [19] the target is unchanged. The experiment in a line: Partial antagonist activity at rat TRPV1 expressed in HEK293 cells assessed as effect on capsaicin-induced inward current at 1 uM by whole-cell patch clamp method (reference value: -[…] +/- […] pA/pF).
Test [20] shares this target. The experiment in a line: Partial antagonist activity at rat TRPV1 expressed in HEK293 cells assessed as effect on capsaicin-induced inward current at 1 uM by whole-cell patch clamp method (reference value: -480.7 +/- 96.9 pA/pF). The method in brief: as §2

Activity calls are given as the source filed them. The calls are words filed in the database; no cut-off is given here.

Chain of Transient receptor potential cation channel subfamily V member 1 (Rattus norvegicus) (O35433 whole entry): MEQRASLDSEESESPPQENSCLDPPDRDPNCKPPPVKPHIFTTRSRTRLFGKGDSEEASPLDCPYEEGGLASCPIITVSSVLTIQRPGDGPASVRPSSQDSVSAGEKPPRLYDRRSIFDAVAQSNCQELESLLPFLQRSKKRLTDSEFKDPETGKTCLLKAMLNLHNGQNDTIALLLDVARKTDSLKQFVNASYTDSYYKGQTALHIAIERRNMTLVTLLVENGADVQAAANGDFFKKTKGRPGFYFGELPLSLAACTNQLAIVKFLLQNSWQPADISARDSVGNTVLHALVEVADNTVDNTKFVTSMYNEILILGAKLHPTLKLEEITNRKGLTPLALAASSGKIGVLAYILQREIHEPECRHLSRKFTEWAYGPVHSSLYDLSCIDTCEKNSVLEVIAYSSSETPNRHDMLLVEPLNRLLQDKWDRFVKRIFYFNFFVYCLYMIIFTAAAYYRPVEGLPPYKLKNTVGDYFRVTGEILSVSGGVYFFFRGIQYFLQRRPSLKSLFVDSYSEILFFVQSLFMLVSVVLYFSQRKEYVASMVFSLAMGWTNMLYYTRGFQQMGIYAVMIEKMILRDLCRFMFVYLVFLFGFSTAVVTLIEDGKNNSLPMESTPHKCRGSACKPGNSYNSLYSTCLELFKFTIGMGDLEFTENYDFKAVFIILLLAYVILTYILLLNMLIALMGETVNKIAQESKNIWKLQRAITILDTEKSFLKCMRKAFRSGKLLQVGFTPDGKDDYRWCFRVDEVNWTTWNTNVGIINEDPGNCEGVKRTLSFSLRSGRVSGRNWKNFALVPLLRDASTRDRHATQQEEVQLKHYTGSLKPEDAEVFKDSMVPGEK

With `CN1c2ccccc2C(=O)N2CCc3c([nH]c4ccccc34)C21` (stereo not given), the outcome in test [1], in [2] and in test [5] was Active. Further, the Activity is 0 mV in test [3]; -143 pA/pF in [4]; -492 pA/pF in test [6]; -416 pA/pF in test [7]; -390 pA/pF in [8]; -236 pA/pF in test [9]. The Activity in test [10] is -94.8 pA/pF; in test [11], -6.4 pA/pF; in test [12], -528 pA/pF; in test [13], -422 pA/pF; in test [14] it was -328 pA/pF; in [15], -208 pA/pF. For the same compound, the Activity in test [16] is -81.6 pA/pF; in test [17], -35.9 pA/pF; in test [18], -448 pA/pF; in [19] it was -370 pA/pF; in test [20], -296 pA/pF.

Values taken from ChEMBL document CHEMBL3856186, “Partial Activation and Inhibition of TRPV1 Channels by Evodiamine and Rutaecarpine, Two Major Components of the Fruits of Evodia rutaecarpa” (J Nat Prod, 2016).
